# Active and inactive are the calls of the source.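 Rule for the calls, unless noted: active = fluorescence slope after compound addition differing from the mean of all tested samples at 99.7% confidence, mostly higher but some lower; inactive = the rest.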
# Columns and labels:
# [1] = inhibitors of TNFa-induced NFkB p65 translocation, primary screen, imaging, HUVEC, MLSMR starter and 10KST1 sets (AID 438;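 active = inhibition above 20% together with a positive visual image hit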;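 note: compound added about 3h40 before a 20 min TNFalpha stimulation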;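 for inhibition: signal is the nuclear over cytoplasmic p65 intensity ratio per well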); details: HUVEC TNFa-induced p65 nuclear translocation; cell count: measured here: nuclei count (cytotoxicity indicator), at 2.08 µM; inhibition: at 2 µM, stronger effect = higher value, 0% TNFa-plus-vehicle, 100% no-TNFa wells
# [2] = reduction of polyQ htt aggregates in cells – imaging, exon1htt(103Q)mCFP cells, high-content imaging, primary screen (AID 483;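 active = visual image review flags a hit and inhibition of aggregation exceeds 20%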;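 note: compound exposure lasted 3 days before fixation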;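 for nuclei count: percent of the per-plate median nuclei count of sample wells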); details: exon1htt(103Q)mCFP cell line, aggregate imaging, at 2 µM; inhibition of aggregation: stronger effect = higher value; nuclei count: measured here: cell count, toxicity
# [3] = endothelial E-selectin expression blockers – imaging, HUVEC, immunofluorescence, MLSMR starter and 10KST1 sets, primary screen (AID 487;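 active = visually confirmed hit in the image check and inhibition above 20%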;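 for inhibition: signal is fraction of cell area covered by stained E-selectin grains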;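 for nuclei count: 100% = median nuclei count of all wells on the same plate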); details: HUVEC TNFalpha-induced E-selectin immunofluorescence imaging, at 2 µM; inhibition: stronger effect = higher value; nuclei count: measured here: cell number, toxicity
# [4] = molecular target: Voltage-gated potassium channel subunit beta-2 (Rattus norvegicus) (UniProt P62483); test: inhibitors of rat Kvbeta2 reductase activity – biochemical, NADPH fluorescence, primary screen (AID 622;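 active = fluorescence slope higher than the sample average by over 3 SD, cut at about -0.22 in these data, passing the limit was not always enough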;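 note: slope of raw intensity against log time taken from 70 to 1610 s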); details: recombinant KvBeta, 4-cyanobenzaldehyde reduction, at 10 µM, stronger effect = higher value
# [5] = molecular target: Voltage-gated potassium channel subunit beta-2 (Rattus norvegicus) (UniProt P62483); test: enhancers of rat Kvbeta2 NADPH turnover – biochemical, NADPH fluorescence, primary screen (AID 623;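 active = NADPH fluorescence slope more negative than the mean of all samples by about 3 SD, 99.7% confidence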;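 note: fluorescence intensity change per second fitted from 20 to 320 s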); details: Recombinant KvBeta, NADPH fluorescence decrease slope, 10 min; at 10 µM; stronger effect = lower value
# [6] = molecular target: Muscarinic acetylcholine receptor M4 (Homo sapiens) (UniProt P08173); test: M4-linked GIRK flux change, two-sided – cell-based, HEK293 M4/GIRK, thallium flux, BTC-AM, M4 allosteric agonist project, primary screen (AID 625); details: at 10 µM, actives lie on both sides;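 note: thallium influx through GIRK channels coupled to M4 in HEK293 cells with BTC-AM dye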
# Outline: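 Assay system: HEK293 cells with M4 receptor and GIRK channels / Controls: carbachol and DMSO controls / Schedule: 1 h dye loading, 2 min kinetic read / Technique: kinetic fluorescence with BTC-AM dye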
# [7] = blockers of RIG-like receptor reporter activation – cell-based, Sendai virus stimulus, luciferase, 10K MLSCN set, TLR/RLR signaling modifier project, primary screen (AID 602276;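 active = inhibition at or above 50% at 10 µM; inactive = inhibition below 50%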;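 note: firefly luciferase from ISG56 promoter only with Renilla not read in this screen; 0% = Sendai virus plus DMSO and 100% = medium plus DMSO without virus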); details: HEK293 RL24 IRF3 luciferase reporter, at 10 µM, stronger effect = higher value
# [8] = TLR3 IRF3 reporter activation blockers – cell-based, poly I:C stimulus, luciferase, 10K MLSCN set, primary screen (AID 602277;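 active = inhibition of the reporter signal at or above 50%; inactive = inhibition below 50%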); details: HEK293-TLR3 RL24 IRF3 luciferase reporter, at 10 µM, stronger effect = higher value
# Chain of Voltage-gated potassium channel subunit beta-2 (Rattus norvegicus) (P62483 whole entry, looked up): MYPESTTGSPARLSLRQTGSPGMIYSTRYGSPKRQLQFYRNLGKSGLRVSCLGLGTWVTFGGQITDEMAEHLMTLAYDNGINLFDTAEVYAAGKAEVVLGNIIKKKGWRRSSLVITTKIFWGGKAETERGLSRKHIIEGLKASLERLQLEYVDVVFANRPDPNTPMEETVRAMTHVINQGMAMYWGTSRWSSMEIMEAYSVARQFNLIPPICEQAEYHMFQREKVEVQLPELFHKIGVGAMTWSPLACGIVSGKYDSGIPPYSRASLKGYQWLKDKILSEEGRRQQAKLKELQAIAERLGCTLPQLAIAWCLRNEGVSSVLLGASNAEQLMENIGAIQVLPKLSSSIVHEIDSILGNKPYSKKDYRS
# Chain of Muscarinic acetylcholine receptor M4 (Homo sapiens) (P08173 whole entry, looked up): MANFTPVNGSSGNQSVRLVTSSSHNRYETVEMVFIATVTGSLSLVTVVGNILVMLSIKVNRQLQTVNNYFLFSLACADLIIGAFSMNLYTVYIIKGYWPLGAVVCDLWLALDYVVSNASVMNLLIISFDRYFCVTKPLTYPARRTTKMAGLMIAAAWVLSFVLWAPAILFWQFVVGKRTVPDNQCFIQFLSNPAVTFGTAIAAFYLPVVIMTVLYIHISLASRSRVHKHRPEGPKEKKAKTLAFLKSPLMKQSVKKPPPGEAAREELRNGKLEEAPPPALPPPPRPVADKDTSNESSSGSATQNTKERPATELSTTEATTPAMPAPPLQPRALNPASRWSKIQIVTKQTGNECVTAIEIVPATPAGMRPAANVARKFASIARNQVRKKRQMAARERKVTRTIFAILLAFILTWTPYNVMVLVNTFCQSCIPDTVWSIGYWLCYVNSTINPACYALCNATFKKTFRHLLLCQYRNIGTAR
compound,measurement,setting,value
c1ccc(-c2cc(-c3nc(-c4ccccn4)no3)c3ccccc3n2)cc1,cell count,[1],469
same,inhibition,[1],7.6% (inactive)
same,inhibition of aggregation,[2],-4.3% (inactive)
same,nuclei count,[2],101%
same,inhibition,[3],-171% (inactive)
same,nuclei count,[3],140%
same,fluorescence slope,[4],-0.265 (inactive)
same,NADPH fluorescence slope,[5],-8.8e-06 (inactive)
same,fluorescence slope,[6],0.0088 (inactive)
same,inhibition,[7],0.406% (inactive)
same,inhibition,[8],-37.7% (inactive)
CCOC(=O)C1CCN(C(=O)C2CCN(S(=O)(=O)c3cc(Cl)ccc3Cl)CC2)CC1,cell count,[1],738
same,inhibition,[1],-4.9% (inactive)
same,inhibition of aggregation,[2],14.8% (inactive)
same,nuclei count,[2],91.3%
same,inhibition,[3],4.5% (inactive)
same,nuclei count,[3],96.7%
same,fluorescence slope,[4],-0.542 (inactive)
same,NADPH fluorescence slope,[5],2.5e-05 (inactive)
same,fluorescence slope,[6],0.00485 (inactive)
same,inhibition,[7],16% (inactive)
same,inhibition,[8],9.65% (inactive)
COc1ccccc1CN1C(=O)CCC1(C)C(=O)NC1CCCCCC1 (centres undefined),cell count,[1],452
same,inhibition,[1],5.3% (inactive)
same,inhibition of aggregation,[2],14.8% (inactive)
same,nuclei count,[2],63.8%
same,inhibition,[3],-184% (inactive)
same,nuclei count,[3],115%
same,fluorescence slope,[4],-0.44 (inactive)
same,NADPH fluorescence slope,[5],0.000132 (inactive)
same,fluorescence slope,[6],0.00525 (inactive)
same,inhibition,[7],0.126% (inactive)
same,inhibition,[8],9.28% (inactive)
CCOc1cc(N2CCOCC2)c(OCC)cc1NC(=O)COC(=O)CCc1c[nH]c2ccccc12,cell count,[1],300
same,inhibition,[1],-5.2% (inactive)
same,inhibition of aggregation,[2],7.9% (inactive)
same,nuclei count,[2],105%
same,inhibition,[3],-28% (inactive)
same,nuclei count,[3],109%
same,fluorescence slope,[4],-0.273 (inactive)
same,NADPH fluorescence slope,[5],-1.5e-05 (inactive)
same,fluorescence slope,[6],0.00571 (inactive)
same,inhibition,[7],2.83% (inactive)
same,inhibition,[8],20.2% (inactive)
Cc1nc(-c2ccc(NC(=O)c3cccs3)cc2)cs1,cell count,[1],369
same,inhibition,[1],-3.7% (inactive)
same,inhibition of aggregation,[2],20.1% (inactive)
same,nuclei count,[2],105%
same,inhibition,[3],-0.4% (inactive)
same,nuclei count,[3],109%
same,fluorescence slope,[4],-0.427 (inactive)
same,NADPH fluorescence slope,[5],-4.1e-05 (inactive)
same,fluorescence slope,[6],0.005 (inactive)
same,inhibition,[7],-23.5% (inactive)
same,inhibition,[8],-96.4% (inactive)
O=C(CCCCC(=O)NCc1cccs1)NCc1cccs1,cell count,[1],681
same,inhibition,[1],-12.6% (inactive)
same,inhibition of aggregation,[2],-3.7% (inactive)
same,nuclei count,[2],110%
same,inhibition,[3],0.6% (inactive)
same,nuclei count,[3],88.9%
same,fluorescence slope,[4],-0.571 (inactive)
same,NADPH fluorescence slope,[5],3.2e-05 (inactive)
same,fluorescence slope,[6],0.00493 (inactive)
same,inhibition,[7],-6.61% (inactive)
same,inhibition,[8],0.312% (inactive)
CCOC(=O)c1cc2c(=O)n3cccc(C)c3nc2n(Cc2ccco2)c1=NC(=O)c1cccnc1,cell count,[1],791
same,inhibition,[1],-1.1% (inactive)
same,inhibition of aggregation,[2],1.7% (inactive)
same,nuclei count,[2],108%
same,inhibition,[3],-59.3% (inactive)
same,nuclei count,[3],112%
same,fluorescence slope,[4],-0.439 (inactive)
same,NADPH fluorescence slope,[5],-2e-05 (inactive)
same,fluorescence slope,[6],0.00326 (inactive)
same,inhibition,[7],8% (inactive)
same,inhibition,[8],-0.151% (inactive)
O=C(Nc1ccc(S(=O)(=O)NCCc2ccccc2)cc1)c1ccc(Br)o1,cell count,[1],546
same,inhibition,[1],-1.3% (inactive)
same,inhibition of aggregation,[2],-22.6% (inactive)
same,nuclei count,[2],62.9%
same,inhibition,[3],-10.4% (inactive)
same,nuclei count,[3],88.5%
same,fluorescence slope,[4],-0.499 (inactive)
same,NADPH fluorescence slope,[5],-5.2e-06 (inactive)
same,fluorescence slope,[6],0.00439 (inactive)
same,inhibition,[7],-1.94% (inactive)
same,inhibition,[8],-11.8% (inactive)
COc1ccccc1CN(Cc1nc2ccccc2c(=O)[nH]1)C(=O)Nc1ccccc1,cell count,[1],733
same,inhibition,[1],-6.8% (inactive)
same,inhibition of aggregation,[2],16.9% (inactive)
same,nuclei count,[2],87.7%
same,inhibition,[3],-68.2% (inactive)
same,nuclei count,[3],134%
same,fluorescence slope,[4],-0.49 (inactive)
same,NADPH fluorescence slope,[5],-4.8e-05 (inactive)
same,fluorescence slope,[6],0.0059 (inactive)
same,inhibition,[7],3.14% (inactive)
same,inhibition,[8],12.2% (inactive)
Cc1cc(C)cc(OCCCC(=O)O)c1,cell count,[1],254
same,inhibition,[1],9.4% (inactive)
same,inhibition of aggregation,[2],12.3% (inactive)
same,nuclei count,[2],118%
same,inhibition,[3],-45% (inactive)
same,nuclei count,[3],94.2%
same,fluorescence slope,[4],-0.531 (inactive)
same,NADPH fluorescence slope,[5],-4.2e-05 (inactive)
same,fluorescence slope,[6],0.00463 (inactive)
same,inhibition,[7],-0.0954% (inactive)
same,inhibition,[8],17.4% (inactive)
Cn1nc(C(=O)Nc2cccc(C(F)(F)F)c2)ccc1=O,cell count,[1],357
same,inhibition,[1],9.9% (inactive)
same,inhibition of aggregation,[2],-1.2% (inactive)
same,nuclei count,[2],100%
same,inhibition,[3],-46.7% (inactive)
same,nuclei count,[3],104%
same,fluorescence slope,[4],-0.576 (inactive)
same,NADPH fluorescence slope,[5],4e-05 (inactive)
same,fluorescence slope,[6],0.00652 (inactive)
same,inhibition,[7],5.35% (inactive)
same,inhibition,[8],-5.97% (inactive)
COCC(=O)NC(c1ccccc1)c1ccccc1,cell count,[1],336
same,inhibition,[1],9.4% (inactive)
same,inhibition of aggregation,[2],4.5% (inactive)
same,nuclei count,[2],100%
same,inhibition,[3],-13.4% (inactive)
same,nuclei count,[3],122%
same,fluorescence slope,[4],-0.561 (inactive)
same,NADPH fluorescence slope,[5],-7e-05 (inactive)
same,fluorescence slope,[6],0.00683 (inactive)
same,inhibition,[7],14.6% (inactive)
same,inhibition,[8],19.5% (inactive)
CCOc1ccccc1N1CCN(S(=O)(=O)c2cccc3nsnc23)CC1,cell count,[1],453
same,inhibition,[1],3.9% (inactive)
same,inhibition of aggregation,[2],-10.4% (inactive)
same,nuclei count,[2],94%
same,inhibition,[3],-6.6% (inactive)
same,nuclei count,[3],106%
same,fluorescence slope,[4],-0.472 (inactive)
same,NADPH fluorescence slope,[5],2.9e-06 (inactive)
same,fluorescence slope,[6],0.00356 (inactive)
same,inhibition,[7],22.8% (inactive)
same,inhibition,[8],18.5% (inactive)
O=C1CC(c2ccccc2)CC(O)=C1C=NCCCN1CCOCC1 (centres undefined),cell count,[1],307
same,inhibition,[1],3.9% (inactive)
same,inhibition of aggregation,[2],22.3% (inactive)
same,nuclei count,[2],88.8%
same,inhibition,[3],49.8% (inactive)
same,nuclei count,[3],69.3%
same,fluorescence slope,[4],-0.466 (inactive)
same,NADPH fluorescence slope,[5],-4e-06 (inactive)
same,fluorescence slope,[6],0.00557 (inactive)
same,inhibition,[7],7.43% (inactive)
same,inhibition,[8],9.1% (inactive)
